From PubChem BioAssay
V-ATPase pH: yeast V-ATPase proton transport regulation by pHLuorin; S. cerevisiae, pHLuorin cytosolic pH fluorescence; response, % at 10 µM; 0.37% of 350,000 active; in the data active = response mostly above about 7.3%, no sharp cut-off; inactive = mostly below about 5.4%; also: actives read high
aDG glyco act: alpha-DG glycosylation activation. Pro5-aDG cells, alpha-DG glycosylation AlphaScreen (IIH6); 0% Pro5, 100% B10-LARGE cell signal. activation, % at 10 µM. 0.22% of 360,000 active;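 active = activation of at least 8% versus controls, or a plate z-score of at least 8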;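 also: Pro5 are CHO cells carrying HIG-tagged alpha-DG that lacks glycosylation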
ADAM17 inh: ADAM17 inhibition, QFRET primary screen; P78536; recombinant ADAM17, EDANS/DABCYL FRET peptide cleavage; inhibition, % at 6.95 µM; 0.83% of 370,000 active;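 active = inhibition above the mean of compounds lying between control limits plus 3 SD, set per campaign, cut at about 8.5% in these data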;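 also: 0% = DMSO-only wells as the low control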
Hep lipid drop: hepatic lipid droplet formation modulation; AML12 mouse hepatocytes, oleate lipid droplets, BODIPY imaging; inhibition, % at 6.5 µM; 0.4% of 240,000 active;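 active = lipid droplet intensity inhibited by at least 50%, with more than 500 cells counted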
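Technique: fluorescence imaging, 20x objective, two fields per well / Assay system: AML12 hepatocytes (mouse) / Measure: % inhibition of lipid droplet signal / Doses: 6.5 µM single-point dosing / Incubation: overnight exposure / Reagent: 100 µM oleic acid challenge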
ADAM10 inh: inhibits human ADAM10. O14672. recombinant ADAM10, EDANS/DABCYL FRET peptide cleavage, 3 h. inhibition, % at 7 µM. 0.62% of 370,000 active. AID 720582;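 active = inhibition above a per-campaign cutoff equal to the mean of compounds falling between control-based bounds plus 3 SD, cut at about 20% in these data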;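 also: 0% = DMSO wells while the 100% control is not disclosed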
Target sequence (O14672 214-748 limits assumed): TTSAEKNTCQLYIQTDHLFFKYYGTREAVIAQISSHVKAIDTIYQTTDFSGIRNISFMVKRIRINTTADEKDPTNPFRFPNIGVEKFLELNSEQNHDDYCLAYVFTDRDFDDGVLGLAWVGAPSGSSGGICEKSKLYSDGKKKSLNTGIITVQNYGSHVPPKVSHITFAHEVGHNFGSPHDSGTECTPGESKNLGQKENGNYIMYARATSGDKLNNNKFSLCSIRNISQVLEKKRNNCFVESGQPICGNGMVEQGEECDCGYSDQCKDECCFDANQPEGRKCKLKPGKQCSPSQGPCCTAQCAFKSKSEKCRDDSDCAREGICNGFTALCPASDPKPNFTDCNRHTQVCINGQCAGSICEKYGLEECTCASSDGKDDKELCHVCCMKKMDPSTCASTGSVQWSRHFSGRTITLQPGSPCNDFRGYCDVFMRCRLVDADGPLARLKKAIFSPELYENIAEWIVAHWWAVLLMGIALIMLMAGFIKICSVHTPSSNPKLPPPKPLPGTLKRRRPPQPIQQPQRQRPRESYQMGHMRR
MPTP inh: permeability transition pore inhibition; isolated mouse mitochondria, Ca2+ swelling absorbance, 30 min; inhibition, % at 10 µM; 1.4% of 360,000 active;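 active = inhibition of 50% or more, scaled per plate between neutral and stimulator controls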;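 also: 0% = DMSO wells given calcium and 100% = 1 mM EGTA wells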
Lipid drop inh: confirmation of inhibitors of hepatic lipid droplet formation; AML12 mouse hepatocytes, BODIPY lipid droplet imaging; droplets induced with 100 µM oleic acid; shares compounds with Hep lipid drop; inhibition, % at 5.2 µM; 65% of 870 active;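 active = inhibition of lipid droplet metric at least 50%, with more than 300 cells in each of four replicates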;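 also: plate controls were DMSO with oleic acid for no effect and 5 µM Triacsin-C for full effect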
AML12 tox img: AML12 hepatocyte cytotoxicity (counter-screen); shares compounds with Hep lipid drop; AML12 mouse hepatocytes, DAPI nuclear morphology cytotoxicity imaging; hits give high values; cells fed 100 µM oleate overnight; z-score at 5 µM; 3% of 870 active; in the data active = z-score above about 6.3;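 also: compound exposure lasted overnight at 37 °C before fixation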
AML12 tox conf: AML12 hepatocyte cytotoxicity, confirmed | shares compounds with Hep lipid drop | AML12 mouse hepatocyte viability, ATP luminescence; cells loaded with 100 µM oleic acid | cytotoxicity, % at 50 µM | 530 tested, under 10 active;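 active = cytotoxicity above 50% in each of four replicates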;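 also: compound exposure lasted overnight at 37 °C before the ATP read; 0% = DMSO-treated cells and 100% = wells with no cells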
An asterisk follows results filed as active; i = inactive; x = not tested or not shown. An excerpt weighted towards active compounds, which were near 3.1% of everything screened.

SMILES	V-ATPase pH	aDG glyco act	ADAM17 inh	Hep lipid drop	ADAM10 inh	MPTP inh	Lipid drop inh	AML12 tox img	AML12 tox conf
CCCOc1ccc(C(=O)OCC(=O)NCCc2ccc(OCC)c(OCC)c2)cc1OC	6.4	-0.1	-0.9	87.5*	-10.5	1.0	109.6*	-0.657	7.6
CSc1ccc(Cl)c(C(=O)NCCOc2cc(C)ccc2C(C)C)c1	-2.8	0.2	3.5	x	8.0	5.9	x	x	x
COc1ccc(C)cc1S(=O)(=O)N(CC(=O)Nc1cc([N+](=O)[O-])ccc1C)c1ccc(C)c(C)c1	-4.0	-0.4	4.8	50.7*	13.8	0.3	56.5	-0.351	14.2
CCc1cccc(NC(=O)CCCn2nc(CC)n3c(cc4occc43)c2=O)c1	2.0	-0.5	-6.5	52.8*	-9.6	-0.7	94.2*	-0.159	3.3
CCOc1ccc(CCNC(=O)CCC(=O)N2CCOc3ccc(C)cc32)cc1OCC	-1.4	0.0	-2.3	79.8*	-1.5	-2.1	111.9*	-1.1	16.1
CC(=O)Oc1ccc(N(C(C)=O)S(=O)(=O)c2ccccc2)c2ccccc12	0.8	5.7	-1.4	x	-2.4	0.1	x	x	x
CC1Cc2cc(S(=O)(=O)NCCC(=O)N(C)Cc3ccccc3)ccc2N1C(=O)C1CC1 (stereo unspecified)	9.6	-0.4	-1.8	61.0*	-4.7	-0.1	66.7*	-0.836	20.6
O=C(Nc1cccc(F)c1)C1CCCCC1	-4.0	0.1	1.2	x	-4.5	-0.7	x	x	x
CCOc1ccc2c(c1)-c1c(ssc1=S)C(C)(C)N2C(=O)CSC1=NCCS1	-0.5	-0.8	2.2	53.5*	10.9	3.3	12.6	0.203	x
CCCCCCNC(=O)C1CSCCS(=O)(=O)N1Cc1ccc(C)cc1 (stereo unspecified)	x	x	2.7	x	-1.7	x	x	x	x
Cc1cccc(NC(=O)CSc2nc3ccccc3nc2N2CCCC2)c1	-1.3	-0.1	-11.9	62.8*	-46.7	-0.7	102.2*	0.575	8.9
CCOC(=O)c1[nH]c2ccccc2c1NC(C)=O	2.6	0.1	-8.1	8.7	-33.9	-2.3	x	x	x
COc1cccc(N2CCN(CC(=O)Nc3nnc(-c4ccccc4)s3)CC2)c1	1.9	-0.3	3.4	59.2*	10.7	0.4	95.2*	0.504	14.9
COc1ccccc1CCNC(=O)C1CCC(=O)N(Cc2ccccc2OC)C1 (stereo unspecified)	-4.7	0.5	-4.9	-2.0	-12.1	0.0	x	x	x
C=CCn1c(Cc2cccs2)nnc1SCC(=O)Nc1ccc(OCc2ccccc2)cc1	x	x	7.6	x	13.2	x	x	x	x
COC[C@@H]1CCCN1c1cccc2c1S(=O)(=O)N(C1CC1)CC[C@@H](C)O2	x	x	-14.4	x	-42.4	x	x	x	x
COc1cccc(NC(=O)CSc2nc3ccccc3nc2N2CCCC2)c1	-0.2	0.0	-4.3	58.3*	-18.9	0.4	99.2*	-0.715	8.0
CCOc1ccc(CCNC(=O)CS(=O)Cc2nc(-c3ccccc3C)oc2C)cc1OCC (stereo unspecified)	-5.5	-0.1	-0.2	61.3*	12.6	-0.3	89.4*	-0.186	13.3
O=C(NCCNC(=O)c1cnccn1)c1ccc(Cl)cc1	-2.2	0.0	-1.0	-3.9	13.0	-0.4	x	x	x
CCOc1ccc(CCNC(=O)CN2CCN(Cc3ccc(F)cc3)C2=O)cc1OCC	-1.9	0.0	-3.2	68.7*	-1.3	-1.7	103.9*	-0.21	12.9
CCCn1nc2cc(C(=O)NCc3ccc(OC(F)(F)F)cc3)ccc2c1OCC	1.5	0.0	-200.3	66.7*	i	-1.8	98.3*	-0.658	6.2
CCCCc1ccc(NC(=O)CSc2nnc(C)c(=O)n2N)cc1	3.7	-0.2	0.3	81.2*	-10.1	-1.0	106.5*	0.437	21.5
CN(C(=O)c1ccc(NC(=O)Cc2ccc(NC(=O)C3CCCN(C(=O)CCc4ccccc4)C3)cc2)cc1)C1CCCC1 (stereo unspecified)	-1.1	-0.2	1.3	x	6.3	1.0	x	x	x
CN(C)/C=C1/Sc2ccccc2C1=O	-1.3	-0.3	-8.2	x	-17.6	-1.1	x	x	x
CN(C)CCCN(C(=O)c1ccc(S(=O)(=O)N(C)Cc2ccccc2)cc1)c1nc2cc3c(cc2s1)OCO3	2.5	2.1	1.4	-1.1	4.2	-1.2	x	x	x
SMILES	V-ATPase pH	aDG glyco act	ADAM17 inh	Hep lipid drop	ADAM10 inh	MPTP inh	Lipid drop inh	AML12 tox img	AML12 tox conf
O=C(NCCc1c[nH]c2ccccc12)OCc1cn(Cc2cc(F)cc(F)c2)nn1	x	x	-1.1	x	1.1	x	x	x	x
C/C(=N\Nc1ccc(S(=O)(=O)Nc2ccc(Cl)cc2)cc1[N+](=O)[O-])c1ccc(N2CCOCC2)cc1	6.9	-0.5	-0.1	88.5*	4.7	2.9	65.4	-0.286	11.4
O=[N+]([O-])c1cc(Cl)ccc1NCCNc1ncc(C(F)(F)F)cc1Cl	-2.7	0.1	-3.7	52.0*	-2.9	0.9	44.1	0.601	x
CCOc1ccc(C(=O)OCC(=O)Nc2nc(OC)cc(OC)n2)cc1OCC	0.2	0.1	0.7	63.6*	5.3	1.4	102.2*	-0.562	15.0
Cc1ccc(C(=O)NC2CCCCN(Cc3ccccc3C)C2=O)cc1 (stereo unspecified)	x	x	1.0	x	-2.6	x	x	x	x
Cc1ccc(OCCn2c(CCNC(=O)C3CCCCCC3)nc3ccccc32)cc1	x	x	-5.0	x	-2.1	x	x	x	x
CCOc1ccc(CCNC(=O)C2CC=CCC2C(=O)OC(C)C)cc1OCC (stereo unspecified)	-1.1	0.1	1.5	114.2*	1.5	1.1	106.5*	0.382	13.0
CC(=O)c1cc(-c2ccc3[nH]ccc3c2)c(=O)n2c1CCC2	x	x	0.6	x	2.9	x	x	x	x
Cc1ccccc1OCC(=O)NCCCNC(=O)c1ccccn1	-1.7	-0.1	-1.8	93.1*	2.1	-0.7	10.1	-0.455	x
Cc1ccc(CSc2ncn(-c3ccccc3)n2)cc1	0.9	-0.2	2.6	-3.1	12.1	2.3	x	x	x
O=[N+]([O-])c1ccccc1/C=C/C=N/Nc1ccc(S(=O)(=O)Nc2ccc(Cl)cc2)cc1[N+](=O)[O-]	-0.9	0.4	-1.2	60.5*	-2.6	4.5	69.4	-0.458	10.1
CSc1c(CC(=O)Nc2ccccc2C(F)(F)F)n(Cc2ccccc2)c2ccccc12	-1.4	0.4	-5.0	68.7*	1.9	2.0	104.5*	0.466	x
CCCCc1ccc(NC(=O)CSc2nc3ncccc3[nH]2)cc1	-0.3	2.7	1.2	51.9*	11.0	13.2	91.5*	-0.43	29.5
Nn1c(SCC(=O)NC2CCCCC2)nnc1-c1cc(-c2ccccc2)n[nH]1	x	x	4.4	x	3.2	x	x	x	x
